Experiments:
Assay type in all cases: functional
Oryctolagus cuniculus = organism: Oryctolagus cuniculus; test: Effective dose for [14C]5-HT release in prelabeled rabbit platelets was measured; details: read-out: ED50 (the source's name)
In short: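 Rabbit platelet-rich plasma labeled with [14C]serotonin 1.0 μCi/mL, 37 °C, 15 min. Washed twice, then 5×10^7 platelets/0.2 mL in citrate-free Tyrode's (pH 7.3) with 1 mM Ca2+, 37 °C, 20 min. Challenged 1 min, stopped with formalin on ice, supernatant label counted as % of total cellular label. ED50 extrapolated for 50% release from curves averaged over ≥5 dose-response experiments.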

Homo sapiens [1] = organism: Homo sapiens; test: Desensitizing action on human PMN degranulation response, in the presence of PAF (200 nM) at the dose of 60 nM
In short: (§1)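 Human neutrophils (>96% PMN, <5 platelets/100 PMN, no erythrocytes) at 2.6×10^6 cells/mL in Hanks' buffer, 37 °C, 20 min. Preincubated 8 min with desensitizing agent in BSA, or BSA alone. Then cytochalasin B 5 μg/mL for 2–4 min, then challenge 5 min with 200 nM 1-O-hexadecyl PAF or 17 nM FMLP. Read-out is net β-glucuronidase release vs BSA-pretreated cells, 14 experiments, unpaired t-test.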

Homo sapiens [2] = organism: Homo sapiens; test: Effective dose for lysozyme release in human PMN was measured
In short: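 Human PMN at 2.6×10^6 cells/mL in Hanks' buffer, 37 °C, 20 min. Cytochalasin B 5 μg/mL for 2–4 min, then racemic analogue challenge 5 min, on ice, spun 200g at 4 °C. Net lysozyme release = % of total minus unstimulated release. ED10 extrapolated for 10% net release from curves averaged over ≥5 dose-response experiments.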

Homo sapiens [3] = organism: Homo sapiens; test: Desensitizing action on human PMN degranulation response, in the presence of FMLP (17 nM) at the dose of 60 nM; in short: as §1
Homo sapiens [4] = organism: Homo sapiens; test: Desensitizing action on human PMN degranulation response, in the presence of PAF (200 nM) at the dose of 10 nM; in short: as §1
Homo sapiens [5] = organism: Homo sapiens; test: Desensitizing action on human PMN degranulation response, in the presence of FMLP (17 nM) at the dose of 10 nM; in short: as §1
Homo sapiens [6] = organism: Homo sapiens; test: Desensitizing action on human PMN degranulation response, in the presence of PAF (200 nM) at the dose of 9 nM; in short: as §1
Homo sapiens [7] = organism: Homo sapiens; test: Desensitizing action on human PMN degranulation response, in the presence of FMLP (17 nM) at the dose of 9 nM; in short: as §1
Homo sapiens [8] = organism: Homo sapiens; test: Desensitizing action on human PMN degranulation response, in the presence of FMLP (17 nM) at the dose of 17 nM; in short: as §1
Homo sapiens [9] = organism: Homo sapiens; test: Desensitizing action on human PMN degranulation response, in the presence of PAF (200 nM) at the dose of 17 nM; in short: as §1
Homo sapiens [10] = organism: Homo sapiens; test: Desensitizing action on human PMN degranulation response, in the presence of PAF (200 nM) at the dose of 8 nM
In short: (§2)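 Human neutrophils (>96% PMN, <5 platelets/100 PMN, no erythrocytes) in Hanks' buffer at 2.6×10^6 cells/mL, 37 °C, 20 min; preincubated 8 min with desensitizing agent (in BSA) or BSA alone, then cytochalasin B 5 μg/mL for 2–4 min, challenged 5 min (200 nM PAF or 17 nM FMLP). Supernatant assayed for net β-glucuronidase release, 14 experiments; unpaired t-test versus BSA.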

Homo sapiens [11] = organism: Homo sapiens; test: Desensitizing action on human PMN degranulation response, in the presence of FMLP (17 nM) at the dose of 8 nM; in short: as §2

Q: CCCCCCCCCCCCCCCCCCOCC(COP(=O)([O-])OCC[N+](C)(C)C)OC(C)=O (configuration not stated) was tested. Which EC50 (Oryctolagus cuniculus) did it give?
A: Its EC50 is 800 pM.

Q: What about the Degranulating activity (Homo sapiens [1]) of the same molecule?
A: The Degranulating activity was -1.2.

Q: And the ED10 (Homo sapiens [2])?
A: Its ED10 is 60000 pM.

Q: And the Degranulating activity (Homo sapiens [3])?
A: The Degranulating activity was 22.

Q: With CCCCCC/C=C\CCCCCCCCOCC(COP(=O)([O-])OCC[N+](C)(C)C)OC(C)=O (configuration not stated) as the molecule, how does the Degranulating activity (Homo sapiens [4]) read?
A: The Degranulating activity was 1.4.

Q: What about the EC50 (Oryctolagus cuniculus) of the same molecule?
A: Its EC50 is 500 pM.

Q: And the ED10 (Homo sapiens [2])?
A: The ED10 was 10000 pM.

Q: What about the Degranulating activity (Homo sapiens [5]) of the same molecule?
A: Its Degranulating activity is 29.5.

Q: Which results are given for CCCCC/C=C\C/C=C\CCCCCCCCOCC(COP(=O)([O-])OCC[N+](C)(C)C)OC(C)=O (configuration not stated)?
A: Degranulating activity (Homo sapiens [6]): 0.1; Degranulating activity (Homo sapiens [7]): 26.3; EC50 (Oryctolagus cuniculus): 300 pM; ED10 (Homo sapiens [2]): 9000 pM

Q: How did the Degranulating activity (Homo sapiens [4]) turn out when CCCCCCCC/C=C\CCCCCCCCOCC(COP(=O)([O-])OCC[N+](C)(C)C)OC(C)=O (configuration not stated) was run?
A: Its Degranulating activity is 0.3.

Q: What about the EC50 (Oryctolagus cuniculus) of the same molecule?
A: The EC50 was 400 pM.

Q: And the ED10 (Homo sapiens [2])?
A: Its ED10 is 13000 pM.

Q: What about the Degranulating activity (Homo sapiens [5]) of the same molecule?
A: Its Degranulating activity is 28.2.

Q: Which results are given for CSCC[C@H](NC=O)C(=O)N[C@@H](CC(C)C)C(=O)N[C@@H](Cc1ccccc1)C(=O)O?
A: Degranulating activity (Homo sapiens [8]): 6.2; Degranulating activity (Homo sapiens [9]): 11.9

Q: What does the source list for CCCCCCCCCCCCCCCCOCC(COP(=O)([O-])OCC[N+](C)(C)C)OC(C)=O (configuration not stated) [PLATELET ACTIVATING FACTOR]?
A: Degranulating activity (Homo sapiens [10]): -0.2; Degranulating activity (Homo sapiens [11]): 23.6; EC50 (Oryctolagus cuniculus): 200 pM; ED10 (Homo sapiens [2]): 8000 pM

Source: ChEMBL document CHEMBL1122936, “Facile synthesis of platelet-activating factor and racemic analogues containing unsaturation in the sn-1-alkyl chain” (1985)
